Assays:
Coagulation factor XI = Coagulation factor XI (Homo sapiens, UniProt P03951); test: Inhibition of human factor 11a using S-2366 chromogenic substrate
Outline: (§1)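 Human enzyme and inhibitor were premixed and preincubated, then the chromogenic substrate was added. Substrate levels: 300 μM S-2765 (FXa, trypsin); 200 μM S-2366 (FIIa); 2 mM S-2366 (FVIIa, FXIa). pNA release was monitored continuously at 405 nm for 20 min at 37 °C. IC50 was obtained by nonlinear regression.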

[1] = AUC (0 to infinity) in Sprague-Dawley rat at 3 mg/kg, iv; assay type: ADME, organism-based; set-up: time infinity, dose 3 mg/kg, route intravenous; conditions: plasma
Outline: (§2)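 Male Sprague-Dawley rats, 200−220 g, four per group. Vehicle was 5% DMSO + 5% Tween-80 in 90% saline. The reference drug was given in 10% DMSO + 10% Tween-80 + 80% PEG400 (40% solution in saline). Serial retrobulbar vein samples were quantified by LC-MS. Parameters came from noncompartmental analysis of mean plasma concentrations.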

Rattus norvegicus [2] = test: Toxicity in rat assessed as induction of body weight changes at 100 mg/kg, po dosed once daily for 2 weeks; assay type: organism-based; set-up: dose 100 mg/kg, route oral; conditions: in vivo, 336 h
Outline: (§3)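 Subacute toxicity in rats: oral dosing once daily for 2 weeks at 50 mg/kg (medium) or 100 mg/kg (high). Behavior, body weight, food intake, organ coefficients and survival rate were monitored.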

Coagulation factor IX = Coagulation factor IX (Homo sapiens, UniProt P00740); test: Inhibition of human factor 9a using CH3SO2-(D)CHG Gly-Arg-pNA, Biophen-CS51 chromogenic substrate
Chain of Coagulation factor IX (P00740 47-191 limits assumed): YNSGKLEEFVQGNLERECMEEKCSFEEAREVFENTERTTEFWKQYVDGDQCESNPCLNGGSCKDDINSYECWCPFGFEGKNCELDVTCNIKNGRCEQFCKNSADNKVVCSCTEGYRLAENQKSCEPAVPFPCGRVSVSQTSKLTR
Chain of Coagulation factor IX (P00740 227-461 limits assumed): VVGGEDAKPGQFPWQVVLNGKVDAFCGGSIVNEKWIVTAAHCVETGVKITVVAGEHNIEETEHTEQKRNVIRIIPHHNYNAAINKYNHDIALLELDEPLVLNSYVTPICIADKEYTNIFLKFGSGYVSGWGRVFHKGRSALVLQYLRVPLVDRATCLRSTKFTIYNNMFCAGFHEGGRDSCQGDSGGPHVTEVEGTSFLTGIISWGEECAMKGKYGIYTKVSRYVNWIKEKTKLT

Cytochrome P450 2C9 = Cytochrome P450 2C9 (Homo sapiens, UniProt P11712); test: Inhibition of CYP2C9 (unknown origin); assay type: ADME
Chain of Cytochrome P450 2C9 (P11712 whole entry): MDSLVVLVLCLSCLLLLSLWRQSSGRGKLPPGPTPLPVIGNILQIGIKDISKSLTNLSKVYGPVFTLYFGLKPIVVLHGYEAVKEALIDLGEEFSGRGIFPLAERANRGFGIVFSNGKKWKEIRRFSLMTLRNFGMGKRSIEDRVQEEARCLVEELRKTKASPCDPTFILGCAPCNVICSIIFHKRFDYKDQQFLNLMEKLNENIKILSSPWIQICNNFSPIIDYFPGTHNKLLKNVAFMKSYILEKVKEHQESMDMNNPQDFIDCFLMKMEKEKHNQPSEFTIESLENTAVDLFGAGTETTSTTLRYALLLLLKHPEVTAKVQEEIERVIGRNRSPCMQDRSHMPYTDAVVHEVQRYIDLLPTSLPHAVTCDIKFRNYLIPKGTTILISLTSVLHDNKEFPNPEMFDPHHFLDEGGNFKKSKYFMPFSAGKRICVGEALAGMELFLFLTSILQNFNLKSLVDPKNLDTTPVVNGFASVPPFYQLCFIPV

Rattus norvegicus [3] = test: Toxicity in rat assessed as survival rate changes at 100 mg/kg, po dosed once daily for 2 weeks; assay type: organism-based; set-up: dose 100 mg/kg, route oral; conditions: in vivo, 336 h; outline: as §3
Plasma [4] = test: Anticoagulant activity in citrated rabbit plasma assessed as drug concentration required to double plasma clotting time preincubated for 10 mins at 37 degC by coagulometry; assay type: functional, Oryctolagus cuniculus
Outline: (§4)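 Test compound or DMSO added to citrated rabbit plasma (3.8% sodium citrate, 10:90 v/v) and preincubated 10 min at 37 °C. PT and aPTT clotting times measured on a coagulometer with commercial kits. Activity expressed as the concentration needed to double plasma clotting time (CT2, μM).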

Rattus norvegicus [5] = test: Toxicity in rat assessed as survival rate changes at 50 mg/kg, po dosed once daily for 2 weeks; assay type: organism-based; set-up: dose 50 mg/kg, route oral; conditions: in vivo, 336 h; outline: as §3
V79 = test: Toxicity in Chinese hamster V79 cells by micronucleus Assay; assay type: cell-based, Cricetulus griseus
Prothrombin = Prothrombin (Homo sapiens, UniProt P00734); test: Inhibition of human factor 2a using L-pyro-Glu-Pro-ArgpNA, S-2366 chromogenic substrate; outline: as §1
Cytochrome P450 2C19 = Cytochrome P450 2C19 (Homo sapiens, UniProt P33261); test: Inhibition of CYP2C19 (unknown origin); assay type: ADME
Chain of Cytochrome P450 2C19 (P33261 whole entry): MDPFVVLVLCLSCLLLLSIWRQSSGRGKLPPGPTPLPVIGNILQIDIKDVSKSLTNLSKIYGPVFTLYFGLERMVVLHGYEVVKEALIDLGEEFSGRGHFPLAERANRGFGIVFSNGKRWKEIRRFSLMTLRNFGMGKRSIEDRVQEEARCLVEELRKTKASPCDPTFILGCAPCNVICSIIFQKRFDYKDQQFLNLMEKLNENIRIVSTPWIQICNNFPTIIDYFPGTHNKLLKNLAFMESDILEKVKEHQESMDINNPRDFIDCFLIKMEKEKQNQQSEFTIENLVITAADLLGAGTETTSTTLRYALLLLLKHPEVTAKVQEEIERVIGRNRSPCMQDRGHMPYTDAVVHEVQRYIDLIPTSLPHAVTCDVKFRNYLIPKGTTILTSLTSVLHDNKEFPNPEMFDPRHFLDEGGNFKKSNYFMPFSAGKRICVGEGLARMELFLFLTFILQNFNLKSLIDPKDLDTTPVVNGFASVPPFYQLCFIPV

Salmonella typhimurium = test: Genotoxicity in Salmonella typhimurium by Ames test; assay type: toxicity, organism-based; conditions: salmonella enterica subsp. enterica serovar typhimurium
[6] = Oral bioavailability in Beagle dog at 1 mg/kg; assay type: ADME, organism-based, Canis lupus familiaris; conditions: in vivo
Outline: (§5)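 Male dogs, three per group. Dosed orally at 1 mg/kg or by intravenous infusion at 0.5 mg/kg. Vehicle was 5% DMSO + 5% Tween-80 in 90% saline, or 10% DMSO + 10% Tween-80 + 80% PEG400 for the reference drug. Foreleg blood samples were quantified by LC-MS. Parameters came from noncompartmental analysis of mean plasma concentrations.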

[7] = Plasma clearance in Sprague-Dawley rat at 3 mg/kg, iv; assay type: ADME, organism-based; set-up: dose 3 mg/kg, route intravenous; outline: as §2
Rattus norvegicus [8] = test: Toxicity in rat assessed as induction of organ coefficients changes at 50 mg/kg, po dosed once daily for 2 weeks; assay type: organism-based; set-up: dose 50 mg/kg, route oral; conditions: in vivo, 336 h; outline: as §3
Cytochrome P450 1A2 = biological target: T1, Cytochrome P450 1A2 (Homo sapiens, UniProt P05177); test: Inhibition of CYP1A2 (unknown origin); assay type: ADME
T1 sequence (P05177 whole entry): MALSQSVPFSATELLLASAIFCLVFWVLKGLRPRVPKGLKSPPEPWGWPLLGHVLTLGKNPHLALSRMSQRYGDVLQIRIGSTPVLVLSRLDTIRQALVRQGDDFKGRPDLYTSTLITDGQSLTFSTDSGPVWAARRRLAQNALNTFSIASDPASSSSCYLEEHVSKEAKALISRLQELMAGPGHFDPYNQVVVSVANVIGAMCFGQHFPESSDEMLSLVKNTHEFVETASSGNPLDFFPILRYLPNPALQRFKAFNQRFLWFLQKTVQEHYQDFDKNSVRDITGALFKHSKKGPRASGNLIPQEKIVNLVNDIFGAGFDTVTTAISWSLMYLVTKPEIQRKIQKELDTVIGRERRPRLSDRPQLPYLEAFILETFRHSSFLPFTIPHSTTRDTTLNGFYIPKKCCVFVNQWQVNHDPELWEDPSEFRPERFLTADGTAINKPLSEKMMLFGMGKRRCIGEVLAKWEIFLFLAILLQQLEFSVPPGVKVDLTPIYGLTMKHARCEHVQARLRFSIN

Rattus norvegicus [9] = test: Toxicity in rat assessed as induction of food intake changes at 50 mg/kg, po dosed once daily for 2 weeks; assay type: organism-based; set-up: dose 50 mg/kg, route oral; conditions: in vivo, 336 h; outline: as §3
[10] = Cmax in Beagle dog at 1 mg/kg, po; assay type: ADME, organism-based, Canis lupus familiaris; set-up: dose 1 mg/kg, route oral; conditions: in vivo; outline: as §5
[11] = Tmax in Beagle dog at 1 mg/kg, po; assay type: ADME, organism-based, Canis lupus familiaris; set-up: dose 1 mg/kg, route oral; conditions: in vivo; outline: as §5
Rattus norvegicus [12] = test: Toxicity in rat assessed as induction of food intake changes at 100 mg/kg, po dosed once daily for 2 weeks; assay type: organism-based; set-up: dose 100 mg/kg, route oral; conditions: in vivo, 336 h; outline: as §3
Cytochrome P450 2D6 = Cytochrome P450 2D6 (Homo sapiens, UniProt P10635); test: Inhibition of CYP2D6 (unknown origin); assay type: ADME
Chain of Cytochrome P450 2D6 (P10635 whole entry): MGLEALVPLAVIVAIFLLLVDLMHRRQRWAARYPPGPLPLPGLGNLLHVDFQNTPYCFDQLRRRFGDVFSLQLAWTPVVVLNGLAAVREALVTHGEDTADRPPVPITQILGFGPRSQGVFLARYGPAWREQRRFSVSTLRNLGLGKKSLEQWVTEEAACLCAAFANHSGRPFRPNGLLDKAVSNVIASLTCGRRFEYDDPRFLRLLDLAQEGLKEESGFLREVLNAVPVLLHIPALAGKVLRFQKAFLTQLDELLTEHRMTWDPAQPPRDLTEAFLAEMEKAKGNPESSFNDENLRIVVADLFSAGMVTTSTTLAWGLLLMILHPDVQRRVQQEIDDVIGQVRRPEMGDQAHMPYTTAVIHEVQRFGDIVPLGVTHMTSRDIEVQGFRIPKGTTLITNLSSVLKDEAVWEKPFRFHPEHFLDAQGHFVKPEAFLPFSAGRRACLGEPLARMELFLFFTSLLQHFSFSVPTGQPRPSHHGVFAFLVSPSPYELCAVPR

Cytochrome P450 3A4 = Cytochrome P450 3A4 (Homo sapiens, UniProt P08684); test: Inhibition of CYP3A4 (unknown origin); assay type: ADME
Chain of Cytochrome P450 3A4 (P08684 whole entry): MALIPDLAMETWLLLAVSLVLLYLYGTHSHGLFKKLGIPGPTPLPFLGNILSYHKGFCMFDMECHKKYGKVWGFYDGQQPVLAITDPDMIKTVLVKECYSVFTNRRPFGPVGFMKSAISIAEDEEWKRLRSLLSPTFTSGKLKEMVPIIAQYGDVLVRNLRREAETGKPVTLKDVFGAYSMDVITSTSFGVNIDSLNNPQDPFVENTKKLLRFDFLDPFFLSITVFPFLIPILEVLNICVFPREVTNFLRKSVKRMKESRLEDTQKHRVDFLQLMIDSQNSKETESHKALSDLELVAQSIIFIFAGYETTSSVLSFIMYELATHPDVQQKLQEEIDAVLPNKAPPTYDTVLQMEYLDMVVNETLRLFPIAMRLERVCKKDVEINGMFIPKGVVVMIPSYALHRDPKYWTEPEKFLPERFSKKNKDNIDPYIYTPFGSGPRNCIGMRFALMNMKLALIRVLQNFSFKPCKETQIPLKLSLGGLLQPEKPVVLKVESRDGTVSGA

Rattus norvegicus [13] = test: Induction of tail bleeding in rat assessed as prolongation of bleeding time dosed orally 60 mins before surgery; assay type: organism-based; conditions: in vivo, po, 1 h
Outline: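 Anesthetized rats were dosed orally with compound suspended in 0.5% CMC-Na, or vehicle, 60 min before the tail was transected 4 mm from the tip. The tail was immersed vertically in saline at 37 °C. Bleeding time was taken as the point when flow ceased for >30 s, with a 30 min maximum.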

[14] = Elimination half life in Beagle dog at 1 mg/kg, po; assay type: ADME, organism-based, Canis lupus familiaris; set-up: dose 1 mg/kg, route oral; conditions: in vivo; outline: as §5
Trypsin = Trypsin (Homo sapiens, UniProt P07477+P07478+P35030); test: Inhibition of human trypsin using N-Z-D-Arg-Gly-Arg-pNA, S-2765 chromogenic substrate; assay type: protein assay; outline: as §1
[15] = AUC (0 to infinity) in Beagle dog at 1 mg/kg, po; assay type: ADME, organism-based, Canis lupus familiaris; set-up: time infinity, dose 1 mg/kg, route oral; conditions: plasma; outline: as §5
[16] = Oral bioavailability in Sprague-Dawley rat at 10 mg/kg; assay type: ADME, organism-based; conditions: in vivo; outline: as §2
[17] = Volume of distribution at steady state in Beagle dog at 0.5 mg/kg, iv; assay type: ADME, organism-based, Canis lupus familiaris; set-up: dose 0.5 mg/kg, route intravenous; conditions: in vivo, read-out: Vdss; outline: as §5
[18] = AUC (0 to infinity) in Beagle dog at 0.5 mg/kg, iv; assay type: ADME, organism-based, Canis lupus familiaris; set-up: time infinity, dose 0.5 mg/kg, route intravenous; conditions: plasma; outline: as §5
[19] = Plasma clearance in Beagle dog at 0.5 mg/kg, iv; assay type: ADME, organism-based, Canis lupus familiaris; set-up: dose 0.5 mg/kg, route intravenous; outline: as §5
Rattus norvegicus [20] = test: Toxicity in rat assessed as induction of organ coefficients changes at 100 mg/kg, po dosed once daily for 2 weeks; assay type: organism-based; set-up: dose 100 mg/kg, route oral; conditions: in vivo, 336 h; outline: as §3
Plasma [21] = test: Anticoagulant activity in citrated rabbit plasma assessed as activated partial thromboplastin time preincubated for 10 mins at 37 degC by coagulometry; assay type: functional, Oryctolagus cuniculus; outline: as §4

Chain of Coagulation factor XI (P03951 19-387 limits assumed): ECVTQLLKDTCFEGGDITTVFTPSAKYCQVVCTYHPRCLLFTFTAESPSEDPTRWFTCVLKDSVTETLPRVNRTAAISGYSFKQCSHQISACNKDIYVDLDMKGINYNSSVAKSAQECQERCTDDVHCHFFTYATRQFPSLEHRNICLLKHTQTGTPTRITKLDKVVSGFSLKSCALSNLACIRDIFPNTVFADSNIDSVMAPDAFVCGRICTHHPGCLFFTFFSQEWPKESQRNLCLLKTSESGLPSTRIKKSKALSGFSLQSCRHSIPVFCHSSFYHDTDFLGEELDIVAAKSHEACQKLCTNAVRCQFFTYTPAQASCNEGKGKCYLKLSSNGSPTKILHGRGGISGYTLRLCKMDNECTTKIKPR
Chain of Coagulation factor XI (P03951 388-625 limits assumed): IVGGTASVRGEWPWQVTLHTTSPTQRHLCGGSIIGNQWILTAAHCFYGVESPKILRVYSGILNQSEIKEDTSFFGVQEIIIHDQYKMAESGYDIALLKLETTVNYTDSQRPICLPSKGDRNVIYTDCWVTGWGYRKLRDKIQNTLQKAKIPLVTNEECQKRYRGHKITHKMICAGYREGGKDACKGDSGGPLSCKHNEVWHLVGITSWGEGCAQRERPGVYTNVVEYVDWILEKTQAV

Structure (SMILES): O=C(NC[C@@H]1OC(=O)N2c3ccc(N4CCOCC4=O)cc3OC[C@@H]12)c1ccc(Cl)s1
- IC50 (Coagulation factor XI): > 100 µM
- AUC(0-inf) [1]: 15300 ng·h/mL
- Activity (Rattus norvegicus [2]): Non-toxic
- IC50 (Coagulation factor IX): > 100 µM
- IC50 (Cytochrome P450 2C9): 43.2 µM
- Activity (Rattus norvegicus [3]): Non-toxic
- Activity (Plasma [4]): 0.18 µM
- Activity (Rattus norvegicus [5]): Non-toxic
- Activity (V79): Non-toxic
- IC50 (Prothrombin): > 100 µM
- IC50 (Cytochrome P450 2C19): > 200 µM
- Activity (Salmonella typhimurium): Non-toxic
- bioavailability [6]: 92%
- clearance [7]: 3.35 mL/min/kg
- Activity (Rattus norvegicus [8]): Non-toxic
- IC50 (Cytochrome P450 1A2): > 200 µM
- Activity (Rattus norvegicus [9]): Non-toxic
- Cmax [10]: 530 ng/mL
- Tmax [11]: 0.5 h
- Activity (Rattus norvegicus [12]): Non-toxic
- IC50 (Cytochrome P450 2D6): > 200 µM
- IC50 (Cytochrome P450 3A4): 85.1 µM
- Activity (Rattus norvegicus [13]): Dose-dependent effect
- half-life [14]: 2 h
- IC50 (Trypsin): > 100 µM
- AUC(0-inf) [15]: 1530 ng·h/mL
- bioavailability [16]: 63.7%
- Vd [17]: 1.7 L/kg
- AUC(0-inf) [18]: 1320 ng·h/mL
- clearance [19]: 6.67 mL/min/kg
- Activity (Rattus norvegicus [20]): Non-toxic
- 2aPTT (Plasma [21]): 0.14 µM

Reference: ChEMBL document CHEMBL3351225, “Design, synthesis, and structure-activity and structure-pharmacokinetic relationship studies of novel [6,6,5] tricyclic fused oxazolidinones leading to the discovery of a potent, selective, and orally bioavailable FXa inhibitor” (J Med Chem, 2014)
